Activity calls are given as the source filed them. No cut-off for these calls is given here.
What was measured:
[1] = test system: Candida albicans; assay: Inhibition of Candida albicans MDR1 transporter expressed in Saccharomyces cerevisiae AD cells assessed as nile red dye accumulation at 70 uM after 30 mins by flow cytometric analysis relative to control; format: cell-based
Outline: (§1)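 S. cerevisiae AD strains overexpressing CaCdr1p (AD-CDR1) or CaMdr1p (AD-MDR1) were grown at 30 °C from OD600 0.1 to 0.25. They were resuspended as a 5% suspension in YEPD:water 1:2. Nile Red (7 μM final) was given ± inhibitor (70 μM) for 30 min at 30 °C. Accumulation was read by flow cytometry on 10 000 cells. Means ± SD, three independent experiments.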

[2] = test system: Candida albicans; assay: Inhibition of Candida albicans CDR1 transporter expressed in Saccharomyces cerevisiae AD cells assessed as nile red accumulation at 70 uM after 30 mins by flow cytometric analysis relative to control; format: cell-based; outline: as §1

## C=C1[C@@H](OC(C)=O)[C@H]2[C@@H](OC(C)=O)[C@](C)(OC(C)=O)C[C@]2(OC(C)=O)C(=O)[C@H](C)/C=C/C(C)(C)C(=O)[C@H](OC(=O)c2ccccc2)[C@H]1OC(C)=O
[1]
  inhibition: inactive
[2]
  inhibition: inactive

## C=C1[C@@H](OC(C)=O)[C@H]2[C@@H](OC(C)=O)[C@](C)(OC(C)=O)C[C@]2(OC(C)=O)C(=O)[C@H](C)/C=C/C(C)(C)C(=O)[C@H](OC(C)=O)[C@H]1OC(C)=O
[1]
  inhibition: inactive
[2]
  inhibition: inactive

## C=C1[C@@H](OC(=O)C(C)C)[C@H]2[C@@H](OC(C)=O)[C@](C)(OC(C)=O)C[C@]2(O)C(=O)[C@@H](C)/C=C/C(C)(C)[C@H](OC(C)=O)[C@H](OC(C)=O)[C@H]1OC(=O)c1ccccc1
[1]
  inhibition: inactive
[2]
  inhibition: inactive

## C=C1[C@@H](OC(C)=O)[C@H]2[C@@H](OC(C)=O)[C@](C)(O)C[C@]2(OC(C)=O)C(=O)[C@H](C)/C=C/C(C)(C)C(=O)[C@H](OC(=O)C(C)C)[C@H]1OC(C)=O
[1]
  inhibition: inactive
[2]
  inhibition: inactive

## C=C1[C@@H](OC(C)=O)[C@H]2[C@@H](OC(C)=O)[C@](C)(OC(=O)c3cccnc3)C[C@]2(O)C(=O)[C@@H](C)/C=C/C(C)(C)[C@H](OC(=O)c2cccnc2)[C@H](OC(C)=O)[C@H]1OC(=O)c1ccccc1
[1]
  inhibition: inactive
[2]
  inhibition: inactive

## C=C1[C@@H](OC(=O)c2ccccc2)[C@H]2[C@@H](OC(C)=O)[C@](C)(O)C[C@]2(O)C(=O)[C@@H](C)/C=C/C(C)(C)[C@H](OC(C)=O)[C@H](OC(C)=O)[C@H]1OC(=O)c1cccnc1
[1]
  inhibition: inactive
[2]
  inhibition: inactive

## C=C1[C@@H](OC(=O)C(C)C)[C@H]2[C@@H](OC(C)=O)[C@](C)(OC(=O)c3cccnc3)C[C@]2(O)C(=O)[C@@H](C)/C=C/C(C)(C)[C@H](OC(=O)c2cccnc2)[C@H](OC(C)=O)[C@H]1OC(=O)c1ccccc1
[1]
  inhibition: inactive
[2]
  inhibition: inactive

## CC(=O)O[C@H]1[C@@H](OC(C)=O)C(C)(C)/C=C/[C@@](C)(O)C(=O)[C@@]2(OC(C)=O)C[C@@](C)(OC(C)=O)[C@H](OC(C)=O)[C@@H]2[C@H]2OC(=O)CC[C@@]2(OC(C)=O)[C@@H]1OC(=O)C(C)C
[1]
  inhibition: inactive
[2]
  inhibition: inactive

## C=C1[C@@H](OC(=O)c2ccccc2)[C@H]2[C@@H](O)[C@](C)(OC(C)=O)C[C@]2(O)C(=O)[C@@H](C)/C=C/C(C)(C)[C@H](OC(C)=O)[C@H](O)[C@H]1OC(=O)c1ccccc1
[1]
  inhibition: inactive
[2]
  inhibition: inactive

## C=C1[C@@H](OC(=O)c2ccccc2)[C@H]2[C@@H](O)[C@](C)(OC(C)=O)C[C@]2(O)C(=O)[C@@H](C)/C=C/C(C)(C)[C@H](OC(C)=O)[C@H](OC(C)=O)[C@H]1OC(=O)c1ccccc1
[1]
  inhibition: inactive
[2]
  inhibition: inactive

## C=C1[C@@H](OC(C)=O)[C@H]2[C@@H](OC(C)=O)[C@](C)(OC(=O)c3cccnc3)C[C@]2(OC(C)=O)C(=O)[C@@H](C)/C=C/C(C)(C)[C@H](OC(=O)c2cccnc2)[C@H](OC(C)=O)[C@H]1OC(=O)C(C)C
[1]
  inhibition: inactive
[2]
  inhibition: inactive

## CC(=O)O[C@H]1[C@@H](OC(C)=O)C(C)(C)/C=C/[C@H](C)C(=O)[C@@]2(OC(C)=O)C[C@@](C)(OC(C)=O)[C@H](O)[C@@H]2[C@H]2OC(=O)CC[C@@]2(OC(C)=O)[C@@H]1OC(=O)C(C)C
[1]
  inhibition: inactive
[2]
  inhibition: inactive

## C=C1[C@@H](OC(=O)C(C)C)[C@H]2[C@@H](OC(C)=O)[C@@H](C)C[C@]2(O)C(=O)[C@@H](C)/C=C/C(C)(C)[C@H](OC(C)=O)[C@H](OC(C)=O)[C@H]1OC(=O)c1ccccc1
[1]
  inhibition: inactive
[2]
  inhibition: inactive

## C=C1[C@@H](OC(=O)C(C)C)[C@H]2[C@@H](OC(=O)C(C)C)[C@](C)(OC(C)=O)C[C@]2(O)C(=O)[C@@H](C)/C=C/C(C)(C)[C@H](OC(C)=O)[C@H](OC(C)=O)[C@H]1OC(=O)c1ccccc1
[1]
  inhibition: inactive
[2]
  inhibition: inactive

## C=C1[C@@H](OC(C)=O)[C@H]2[C@@H](OC(=O)c3ccccc3)[C@@H](C)C[C@]2(O)[C@H](OC(C)=O)[C@H](C)/C=C/[C@@](C)(CO)C(=O)[C@H](O)[C@H]1OC(C)=O
[1]
  inhibition: inactive
[2]
  inhibition: inactive

## C=C1CCC2[C@@H](/C=C(\C)C(=O)[C@@]3(OC(C)=O)C[C@H](C)[C@H](OC(C)=O)[C@@H]3[C@H]1OC(C)=O)C2(C)C (single isomer, unassigned)
[1]
  inhibition: inactive
[2]
  inhibition: inactive

## C=C1[C@@H](OC(C)=O)[C@H]2[C@@H](OC(C)=O)[C@](C)(O)C[C@]2(OC(C)=O)C(=O)[C@H](C)/C=C/C(C)(C)C(=O)[C@H](OC(=O)c2ccccc2)[C@H]1OC(C)=O
[1]
  inhibition: inactive
[2]
  inhibition: inactive

## C=C1[C@@H](OC(C)=O)[C@H]2[C@@H](OC(C)=O)[C@](C)(O)C[C@]2(OC(C)=O)C(=O)[C@H](C)/C=C/C(C)(C)C(=O)[C@H](OC(=O)/C(C)=C/C)[C@H]1OC(C)=O
[1]
  inhibition: inactive
[2]
  inhibition: inactive

## C=C1[C@@H](OC(=O)C(C)C)[C@H]2[C@@H](OC(=O)c3ccccc3)[C@](C)(OC(C)=O)C[C@]2(O)C(=O)[C@@H](C)/C=C/C(C)(C)[C@H](OC(C)=O)[C@H](OC(C)=O)[C@H]1OC(=O)C(C)C
[1]
  inhibition: inactive
[2]
  inhibition: inactive

## C=C1[C@@H](OC(C)=O)[C@H]2[C@@H](OC(=O)c3ccccc3)[C@@H](C)C[C@]2(O)[C@H](O)[C@H](C)/C=C/C(C)(C)C(=O)[C@H](OC(C)=O)[C@H]1OC(C)=O
[1]
  inhibition: inactive
[2]
  inhibition: inactive

## C=C1[C@@H](OC(=O)C(C)C)[C@H]2[C@@H](O)[C@](C)(OC(C)=O)C[C@]2(O)C(=O)[C@@H](C)/C=C/C(C)(C)[C@H](OC(C)=O)[C@H](OC(C)=O)[C@H]1OC(=O)c1ccccc1
[1]
  inhibition: inactive
[2]
  inhibition: inactive

## C=C1[C@@H](OC(=O)C(C)C)[C@H]2[C@@H](OC(C)=O)[C@](C)(O)C[C@]2(O)C(=O)[C@@H](C)/C=C/C(C)(C)[C@H](OC(C)=O)[C@H](OC(C)=O)[C@H]1OC(=O)c1ccccc1
[1]
  inhibition: inactive
[2]
  inhibition: inactive

## C=C1[C@@H](OC(C)=O)[C@H]2[C@@H](OC(C)=O)[C@](C)(OC(=O)c3cccnc3)C[C@]2(OC(C)=O)C(=O)[C@@H](C)/C=C/C(C)(C)[C@H](OC(=O)c2cccnc2)[C@H](OC(C)=O)[C@H]1OC(=O)c1ccccc1
[1]
  inhibition: inactive
[2]
  inhibition: inactive

## C=C1[C@@H](OC(C)=O)[C@H]2[C@@H](OC(C)=O)[C@](C)(OC(C)=O)C[C@]2(OC(C)=O)C(=O)[C@H](C)/C=C/C(C)(C)C(=O)[C@H](OC(=O)/C(C)=C/C)[C@H]1OC(C)=O
[1]
  inhibition: inactive
[2]
  inhibition: inactive

## C=C1[C@@H](OC(C)=O)[C@H]2[C@@H](OC(=O)c3ccccc3)[C@@H](C)C[C@]2(O)[C@H](O)[C@H](C)/C=C/C(C)(C)C(=O)[C@H](O)[C@H]1OC(C)=O
[1]
  inhibition: inactive
[2]
  inhibition: inactive

## CC(=O)O[C@H]1[C@@H](OC(C)=O)C(C)(C)/C=C/[C@@](C)(O)C(=O)[C@@]2(O)C[C@@](C)(OC(C)=O)[C@H](OC(C)=O)[C@@H]2[C@H]2OC(=O)CC[C@@]2(OC(=O)C(C)C)[C@@H]1OC(=O)C(C)C
[1]
  inhibition: inactive
[2]
  inhibition: inactive
